Most compounds without a hit are left out; they make up all but 2.2% or so of the library.
Exocytosis inh = blocks lytic granule exocytosis. TALL-104 LAMP-1 surface exposure, flow cytometry; cells stimulated with thapsigargin and PMA. inhibition, % at 10 µM. hit rate 0.66% among 360,000;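 active = inhibition above about 55%, limit read from the data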
HKDC1 inh = inhibitors of human hexokinase HKDC1. AID 493160. hit rate 0.16% among 340,000. inhibition, % at 20 µM. recombinant HKDC1, G6PDH/diaphorase resazurin coupled fluorescence;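 active = inhibition above about 35% when tested at 20 µM, limit read from the data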;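 also: plate controls were DMSO wells with enzyme for no effect and DMSO wells lacking enzyme for full effect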
Target sequence (Q2TB90 whole entry, looked up): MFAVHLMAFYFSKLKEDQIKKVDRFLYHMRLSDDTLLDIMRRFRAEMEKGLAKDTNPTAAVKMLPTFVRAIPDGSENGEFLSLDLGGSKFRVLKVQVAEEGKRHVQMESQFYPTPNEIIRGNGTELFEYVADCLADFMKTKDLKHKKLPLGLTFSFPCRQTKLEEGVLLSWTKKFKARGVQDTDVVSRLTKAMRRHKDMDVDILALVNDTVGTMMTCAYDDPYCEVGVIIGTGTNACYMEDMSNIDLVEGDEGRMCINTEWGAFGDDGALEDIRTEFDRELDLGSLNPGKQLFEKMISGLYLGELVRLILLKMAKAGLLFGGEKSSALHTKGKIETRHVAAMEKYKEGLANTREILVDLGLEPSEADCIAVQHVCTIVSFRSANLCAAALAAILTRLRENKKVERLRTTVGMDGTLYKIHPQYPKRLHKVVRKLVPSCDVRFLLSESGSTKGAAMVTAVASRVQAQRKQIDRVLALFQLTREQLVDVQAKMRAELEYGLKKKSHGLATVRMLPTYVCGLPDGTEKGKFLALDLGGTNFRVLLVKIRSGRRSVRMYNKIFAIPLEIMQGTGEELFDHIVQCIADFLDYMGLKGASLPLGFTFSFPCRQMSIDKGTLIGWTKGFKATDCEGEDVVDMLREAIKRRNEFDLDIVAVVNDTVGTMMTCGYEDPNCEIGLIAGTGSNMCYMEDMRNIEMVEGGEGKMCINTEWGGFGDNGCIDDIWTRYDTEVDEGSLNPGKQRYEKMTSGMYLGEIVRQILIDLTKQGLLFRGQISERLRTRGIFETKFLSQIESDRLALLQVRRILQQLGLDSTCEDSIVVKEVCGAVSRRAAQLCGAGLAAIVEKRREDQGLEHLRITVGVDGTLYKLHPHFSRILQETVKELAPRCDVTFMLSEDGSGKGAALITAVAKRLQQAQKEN
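Assay system: recombinant HKDC1 hexokinase; detection: coupled resazurin fluorescence, excitation 525 nm, emission 613 nm; benchmarks: DMSO-plus-enzyme-mix negative control, buffer-substituted positive control; compound dosing: single 20 µM dose; schedule: 90 min at room temperature in dark; also added: glucose plus 1 mM ATP as hexokinase substrates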
PfGluPho inh = PfG6PD (Plasmodium falciparum) enzyme inhibition; inhibition, % at 20 µM; hit rate 0.78% among 350,000; PfGluPho enzyme, NADPH resazurin-diaphorase fluorescence; AID 504690;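 active = inhibition reaching at least a set limit at 20 µM in the primary screen, cut at about 59% in these data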;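 also: 0% = DMSO wells with substrate and 100% = DMSO wells lacking glucose-6-phosphate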
ABHD5-PLIN5 inh = blocks binding of human ABHD5 to perilipin-5; Split G. princeps luciferase complementation, luminescence, 4 h; inhibition, % at 4 µM; AID 602281; Q00G26+Q8WTS1; hit rate 0.78% among 360,000;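 active = inhibition above the mean inhibition across every tested compound plus 3 SD, cut at about 22% in these data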;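 also: 0% = DMSO only wells and the 100% control is not disclosed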
Exocytosis CP01 = lytic granule exocytosis inhibition; shares compounds with Exocytosis inh; TALL-104 cells, LAMP-1 externalization, flow cytometry; stimulated with PMA plus thapsigargin; inhibition, % at 10 µM; hit rate 11% among 1,500; in the data active = inhibition above about 60%;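 also: 0% = stimulated vehicle wells and 100% = unstimulated wells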
Starred values were filed as active, the others as inactive; x = not tested or not shown.

SMILES	Exocytosis inh	HKDC1 inh	PfGluPho inh	ABHD5-PLIN5 inh	Exocytosis CP01
Cc1ccc2c(Cl)cc(Cl)c(OCc3c(C)noc3C)c2n1	59.2*	-4.0	6.1	-0.1	-4.5
COCCn1c(C)cc(C2=NNC(=Nc3ccccc3)SC2)c1C	-3.6	-31.9	40.1	-6.2	x
CCOC(=O)C1(CCOc2ccccc2)CCN(Cc2ccc(OC)c(COC)c2)CC1	73.6*	6.3	-12.4	-6.5	-9.2
CCOc1ccc2nc(C)cc(Nc3cccc([N+](=O)[O-])c3)c2c1	90.2*	5.0	26.0	5.0	80.0*
C=C1CC2(OC1=O)c1ccccc1CCc1ccccc12	90.2*	15.6	55.5	59.6*	-10.1
COc1cccc(-c2cc(C(=O)O)no2)c1	1.3	-10.1	-8.9	11.1	x
COc1ccccc1NC(=O)c1ccccc1Oc1ccccc1	67.5*	-4.4	-6.4	0.7	-0.7
COC(=O)c1c(NC(=O)c2nc3ccccc3s2)sc2c1CC(C)(C)NC2(C)C	67.2*	-2.6	1.5	-2.9	85.2*
O=c1c2ccccc2ncn1-c1ccc(Cl)cc1	-1.6	-2.7	-12.7	-4.8	x
COc1ccc(C2/C(=C(/O)c3ccccc3)C(=O)C(=O)N2C)cc1OC (stereo not given)	-1.1	3.0	-4.5	0.7	x
CCOc1ccc(C(=O)Nc2ccc3nc(N4CCN(CC)CC4)cc(C)c3c2)cc1	62.8*	0.2	2.9	3.5	-6.3
CCN1C(=O)[C@@H]2[C@@H](c3ccc(-c4ccc(C(C)=O)cc4)c(OC)c3)N3CCCC[C@@]3(C(=O)OC)[C@@H]2C1=O	-17.7	-8.1	31.8	0.4	x
CC(=O)c1ccc(NC(=O)Cc2ccsc2)cc1	22.2	-2.8	11.6	3.5	x
CCOC(=O)c1nnc(-c2ccc(C)cc2)nc1Sc1ccccc1Cl	78.6*	13.9	23.7	2.3	12.7
CN(C)c1ccc(C=O)c(Oc2ccccc2)c1	13.0	x	2.0	7.5	x
O=C(NCc1cccs1)C1C(=O)Nc2ccccc2C(=O)N1Cc1ccccc1 (stereo not given)	-4.3	x	x	-7.2	x
COc1ccccc1NCCC(=O)OCC(=O)Nc1ccccc1F	-0.9	2.1	-3.8	5.2	x
CC(NCc1cc(Br)ccc1OCC(N)=O)C12CC3CC(CC(C3)C1)C2 (stereo not given)	58.6*	0.7	9.6	5.2	-3.7
CCCCN(CCO)c1ncnc2sc(-c3ccccc3)cc12	91.8*	1.2	-10.4	-3.9	-10.4
CCOC(=O)/C(=N/Nc1ccccc1OC)N1CCCc2ccccc21	4.0	1.0	22.6	-5.9	x
COc1ccc([N+](=O)[O-])cc1NS(=O)(=O)c1ccc(C)cc1	-7.0	-3.4	-2.4	-2.5	x
O=C(NCc1ccccc1Cl)c1cc(C(=O)C2CC2)c[nH]1	60.9*	3.2	7.6	-3.1	-12.8
Cc1ccc2sc(N(CCCN(C)C)C(=O)c3ccc(S(=O)(=O)N(C)C4CCCCC4)cc3)nc2c1C	61.6*	2.7	-19.8	8.9	36.0
C[C@H](c1ccccc1)N1C[C@H](COCc2ccccc2)Oc2cc(N3CC[C@@H](N(C)C)C3)ccc2S1(=O)=O	61.9*	x	x	2.8	22.5
CCOC(=O)c1c(-c2ccccc2)oc2ccc(O)c(CN(C)C)c12	12.0	-1.2	-5.8	13.3	x
SMILES	Exocytosis inh	HKDC1 inh	PfGluPho inh	ABHD5-PLIN5 inh	Exocytosis CP01
O=C(NCCCSc1ccccc1)c1cc(Br)ccc1O	3.2	-0.4	2.5	-7.0	x
O=C1c2ccccc2NC(c2ccc(-c3ccc(Br)cc3)o2)N1O (stereo not given)	1.2	-12.7	-36.5	1.5	x
CCCCC[C@H](C)N1C[C@H](COCc2ccccc2)Oc2cc(N3CC[C@@H](N(C)C)C3)ccc2S1(=O)=O	63.6*	x	x	-1.1	41.9
Cc1cncn1CCc1nc2c3ccccc3nc(SCC(=O)Nc3cccc(Cl)c3)n2n1	68.5*	-4.6	10.4	14.3	81.0*
CCCCN(Cc1ccccc1)C1CCN(Cc2ccccc2)CC1	68.4*	-7.3	-9.2	-6.1	-11.9
O=C(Nc1ccccn1)C1CCN(c2ncnc3c2nc2n3CCCCC2)CC1	7.7	-3.0	-5.2	13.1	x
Cc1ccn2cc(-c3ccc(NC(=O)c4ccco4)cc3)nc2c1	85.4*	-4.6	30.8	2.1	-3.7
CN(C)CCN(C(=O)c1ccc(S(=O)(=O)N(C)c2ccccc2)cc1)c1nc2cc3c(cc2s1)OCO3	-1.1	-1.5	8.4	-2.5	x
COC(=O)c1c(NC(=O)c2ccc(C(=O)c3ccccc3)cc2)sc2c1CC(C)(C)NC2(C)C	67.4*	x	-5.7	-0.4	63.4*
CCCCN1C(=O)/C(=C/C=C2\Oc3ccccc3N2CC)SC1=S	0.1	1.8	36.0	5.3	x
CCn1cc(CN2CCc3c([nH]c4ccccc34)C2c2cccc(OC)c2OC)c(C)n1 (stereo not given)	59.1*	-8.7	-18.8	-2.6	-4.7

Screens (PubChem BioAssay)
